Data set [1] deals with T1, Muscarinic acetylcholine receptor M2 (Homo sapiens, UniProt P08172).
T1 sequence (P08172 whole entry): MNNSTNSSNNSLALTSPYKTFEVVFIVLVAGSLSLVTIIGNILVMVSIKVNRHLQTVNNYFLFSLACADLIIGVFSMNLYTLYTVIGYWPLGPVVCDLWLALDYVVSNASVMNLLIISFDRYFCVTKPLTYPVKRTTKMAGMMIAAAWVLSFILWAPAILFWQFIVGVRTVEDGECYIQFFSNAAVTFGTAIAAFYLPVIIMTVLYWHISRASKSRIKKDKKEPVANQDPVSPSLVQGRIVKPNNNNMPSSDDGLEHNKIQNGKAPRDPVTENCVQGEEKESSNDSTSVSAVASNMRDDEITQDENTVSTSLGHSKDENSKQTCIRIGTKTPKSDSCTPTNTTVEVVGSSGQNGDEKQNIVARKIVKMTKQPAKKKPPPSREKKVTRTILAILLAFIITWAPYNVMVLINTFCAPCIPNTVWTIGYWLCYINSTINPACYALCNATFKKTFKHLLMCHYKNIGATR
Put plainly: Displacement of [3H]NMS from human muscarinic acetylcholine receptor M2 expressed in CHOK9 cells after 3 hrs by liquid scintillation counting assay. It counts as cell-based. The note with it: read-out: pKi (converted).

Data set [2] has as its target T2, Muscarinic acetylcholine receptor M5 (Homo sapiens, UniProt P08912).
T2 sequence (P08912 whole entry): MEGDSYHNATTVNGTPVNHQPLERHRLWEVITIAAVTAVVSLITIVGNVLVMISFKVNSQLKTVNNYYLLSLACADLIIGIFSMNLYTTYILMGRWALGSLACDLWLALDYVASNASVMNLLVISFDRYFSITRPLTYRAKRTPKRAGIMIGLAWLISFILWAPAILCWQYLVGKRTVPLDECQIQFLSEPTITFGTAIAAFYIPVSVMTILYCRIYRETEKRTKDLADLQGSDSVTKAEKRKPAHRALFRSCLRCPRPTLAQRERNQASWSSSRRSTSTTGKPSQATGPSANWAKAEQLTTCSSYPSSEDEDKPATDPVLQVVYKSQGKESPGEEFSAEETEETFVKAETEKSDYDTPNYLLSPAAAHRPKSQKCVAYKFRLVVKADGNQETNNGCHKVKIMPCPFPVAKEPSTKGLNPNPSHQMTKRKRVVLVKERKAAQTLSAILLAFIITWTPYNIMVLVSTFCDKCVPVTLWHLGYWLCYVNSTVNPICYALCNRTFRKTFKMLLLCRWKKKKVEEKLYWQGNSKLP
Put plainly: Displacement of [3H]NMS from human muscarinic acetylcholine receptor M5 expressed in CHOK9 cells after 3 hrs by liquid scintillation counting assay. It counts as cell-based.

The target of data set [3] is T3, Muscarinic acetylcholine receptor M2 (Homo sapiens) (UniProt P08172).
T3 sequence (whole entry): T1 sequence (P08172 whole entry)
Description: (§1) Competitive antagonist activity at human muscarinic acetylcholine receptor M2 expressed in HEK293 cells coexpressing HA tagged Galpha-protein qi5 assessed as inhibition of 10 uM carbachol-induced IP1 accumulation preincubated for 30 mins followed by carbachol addition measured after 1 hr by HTRF assay. It counts as functional, cell-based. In outline:
(§2)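 HEK-293 transiently cotransfected with human M2R and Gαqi5-HA. Cells preincubated 30 min with antagonist, then carbachol added (final 0.1, 0.3, 1 or 10 μM), 1 h at 37 °C. IP1 detected by HTRF (620/670 nm emission, 330 nm excitation). At least four independent experiments, each in duplicate.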

In data set [4] the target is T1, Muscarinic acetylcholine receptor M2. Described as §1. The class given is functional, cell-based. A digest of the protocol: as §2
Data set [5] has as its target T3, Muscarinic acetylcholine receptor M2 (Homo sapiens). Description: Agonist activity at human muscarinic acetylcholine receptor M2 expressed in HEK293 cells coexpressing HA tagged Galpha-protein qi5 assessed as induction of IP1 accumulation measured after 1 hr by HTRF assay. The class given is functional, cell-based. A digest of the protocol: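 HEK-293 transiently cotransfected with human M2R and Gαqi5-HA, seeded 24 h before assay (10000 cells/well). Compounds in stimulation buffer (1 pM–100 μM final) 1 h at 37 °C; IP1 read by HTRF (620/670 nm, excitation 330 nm) after 60 min with detection reagents at rt. Duplicate, three experiments, carbachol as reference.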

Data set [6] shares this target. Description: Antagonist activity at human muscarinic acetylcholine receptor M2 expressed in HEK293 cells coexpressing HA tagged Galpha-protein qi5 assessed as inhibition of 0.3 uM carbachol-induced IP1 accumulation preincubated for 30 mins followed by carbachol addition measured after 1 hr by HTRF assay. It counts as functional, cell-based. A digest of the protocol:
as §2

Data set [7] concerns the target T1, Muscarinic acetylcholine receptor M2. Put plainly: Displacement of [3H]UNSW-MK259 from human muscarinic acetylcholine receptor M2 expressed in CHOK9 cells after 3 hrs by liquid scintillation counting assay. It counts as cell-based.
Data set [8] addresses T3, Muscarinic acetylcholine receptor M2 (Homo sapiens). Description: Binding affinity to human muscarinic acetylcholine receptor M2 expressed in CHOK9 cells assessed as association rate constant incubated up to 140 mins by liquid scintillation counting assay. It counts as cell-based. The note with it: tested as the 3H-labelled form.
The target is the same in data set [9]. Put plainly: Binding affinity to human muscarinic acetylcholine receptor M2 expressed in CHOK9 cells assessed as dissociation rate constant after 105 mins by liquid scintillation counting assay. It counts as cell-based. To be noted: tested as the 3H-labelled form.
The nature of data set [10]: Chemical stability of the compound in PBS buffer at pH 7.4 after 48 hrs by HPLC analysis. The note with it: pH 7.4, 48 h. It counts as physicochemical. In outline: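 Compound at 100 μM final (from 10 mM stock) in PBS pH 7.4 at 22 ± 1 °C; samples taken at 0, 24 and 48 h, mixed with acetonitrile/1% aq TFA 2:8, analysed by RP-HPLC at 220 nm.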
In data set [11] the target is T3, Muscarinic acetylcholine receptor M2 (Homo sapiens). Put plainly: Binding affinity to human muscarinic acetylcholine receptor M2 expressed in CHOK9 cell suspension at Kd in presence of 500-fold excess atropine after 2 hrs by liquid scintillation counting assay relative to control. The note with it: tested as the 3H-labelled form.

Activity calls are given as the source filed them. The rule behind the calls is not given here.

On to `CCC(=O)NCc1cc(C(=O)NCCNC(=O)CCc2cn(CCCCC3CCN(CC(=O)N4c5ccccc5NC(=O)c5ccccc54)CC3)cn2)cc(C(=O)NCCNC(=O)CCc2cn(CCCCC3CCN(CC(=O)N4c5ccccc5NC(=O)c5ccccc54)CC3)cn2)c1.O=C(O)C(F)(F)F.O=C(O)C(F)(F)F.O=C(O)C(F)(F)F.O=C(O)C(F)(F)F`, for which the Ki in [1] was 0.407 nM; in data set [2] it was 22.9 nM; in data set [7], 0.107 nM. Besides, the inhibition entry in data set [3] and in data set [6] was “Dose-dependent effect” each time. For the same molecule, the IC50 in [4] is 263 nM. Also, the result in data set [5] was inactive. Also, in [6], the pKb is 7.36. Also, the values for the K in data set [8] and in data set [9] were 933000 M⁻¹ s⁻¹ and 0.011 min⁻¹, respectively. Besides, the Stability entry in [10] was “Stable”. Moreover, in data set [11], the Activity is less than 15%.

The values are drawn from ChEMBL document CHEMBL4049434, “Radiolabeled Dibenzodiazepinone-Type Antagonists Give Evidence of Dualsteric Binding at the M2 Muscarinic Acetylcholine Receptor” (J Med Chem, 2017).
